Experimental findings from ChEMBL document CHEMBL3091413, “Fine molecular tuning at position 4 of 2H-chromen-2-one derivatives in the search of potent and selective monoamine oxidase B inhibitors” (Eur J Med Chem, 2013) are described below.

Assay [1] concerns the target T1, Amine oxidase [flavin-containing] A (Rattus norvegicus, UniProt P21396).
T1 sequence (P21396 whole entry): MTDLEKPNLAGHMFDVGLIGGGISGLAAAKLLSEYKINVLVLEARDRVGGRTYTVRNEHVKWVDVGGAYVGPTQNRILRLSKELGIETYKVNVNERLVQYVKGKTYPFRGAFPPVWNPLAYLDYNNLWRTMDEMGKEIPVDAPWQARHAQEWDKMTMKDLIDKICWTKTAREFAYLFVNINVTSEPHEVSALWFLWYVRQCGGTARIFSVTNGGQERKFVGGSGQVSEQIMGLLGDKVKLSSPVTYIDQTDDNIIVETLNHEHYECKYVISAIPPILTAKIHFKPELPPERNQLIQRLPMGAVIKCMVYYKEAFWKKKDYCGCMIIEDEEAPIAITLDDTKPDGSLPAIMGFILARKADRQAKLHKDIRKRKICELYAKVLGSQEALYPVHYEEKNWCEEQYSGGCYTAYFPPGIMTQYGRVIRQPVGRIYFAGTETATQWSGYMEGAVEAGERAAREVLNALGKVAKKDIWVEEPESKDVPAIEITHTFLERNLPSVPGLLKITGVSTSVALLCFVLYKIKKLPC
Nature of the assay: Inhibition of Sprague-Dawley rat MAO-A using Kynuramine as substrate assessed as formation of 4-hydroxyquinoline preincubated for 5 mins prior to substrate addition measured for 5 mins by spectrophotometry. In short, it runs like this:
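Enzyme source: crude brain mitochondrial fraction from male Sprague-Dawley rats (200-250 g), decapitated. Brains were washed in ice-cold isotonic Na2HPO4/KH2PO4 buffer (pH 7.40) with sucrose, fractionated by differential centrifugation, and stored at -40 °C in isotonic phosphate buffer (pH 7.4) with KCl. Kynuramine oxidation to 4-hydroxyquinoline was monitored spectrophotometrically. Values are the mean of two or three independent experiments.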

In assay [2] the target is T2, Amine oxidase [flavin-containing] B (Rattus norvegicus, UniProt P19643).
T2 sequence (P19643 whole entry): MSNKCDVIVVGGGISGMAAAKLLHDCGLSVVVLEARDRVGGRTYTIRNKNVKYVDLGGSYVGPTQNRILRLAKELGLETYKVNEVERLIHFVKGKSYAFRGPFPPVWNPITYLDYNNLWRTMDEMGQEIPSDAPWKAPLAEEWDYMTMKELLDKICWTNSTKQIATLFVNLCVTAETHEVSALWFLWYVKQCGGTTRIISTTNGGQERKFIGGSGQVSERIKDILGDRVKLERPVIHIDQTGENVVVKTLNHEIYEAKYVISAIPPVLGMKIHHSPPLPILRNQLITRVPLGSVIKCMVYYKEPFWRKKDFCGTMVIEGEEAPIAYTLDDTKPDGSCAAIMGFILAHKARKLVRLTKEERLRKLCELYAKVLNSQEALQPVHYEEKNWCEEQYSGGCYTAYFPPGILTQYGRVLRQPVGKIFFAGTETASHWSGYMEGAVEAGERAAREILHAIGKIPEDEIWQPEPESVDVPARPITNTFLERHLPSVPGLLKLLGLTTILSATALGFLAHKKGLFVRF
Nature of the assay: Inhibition of Sprague-Dawley rat MAO-B using Kynuramine as substrate assessed as formation of 4-hydroxyquinoline preincubated for 5 mins prior to substrate addition measured for 5 mins by spectrophotometry.

For another assay, the species on record is Rattus norvegicus. Nature of the assay: Selectivity ratio for Sprague-Dawley rat MAO-B to Sprague-Dawley rat MAO-A. In short, it runs like this:
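Selectivity index is pIC50 MAO-B minus pIC50 MAO-A (ΔpIC50), from the rat brain mitochondrial kynuramine assay.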

For the molecule `COc1cc(=O)oc2cc(OCc3cccc(Cl)c3)ccc12`, the IC50 in assay [1] is 11700 nM; in assay [2] (read-out: pIC50 (converted)), 7.76 nM.

As to `O=c1cc(Cl)c2ccc(OCc3cccc(Cl)c3)cc2o1`, the IC50 in assay [1] is 8910 nM; in assay [2] (read-out: pIC50 (converted)), 20.9 nM.

As to `NC(=O)COc1cc(=O)oc2cc(OCc3cccc(Cl)c3)ccc12`, the figures for the IC50 in assay [1], in assay [2] (read-out: IC50) and in assay [2] (read-out: pIC50 (converted)) were 24000 nM, 3.1 nM and 3.31 nM, respectively. Further, in the assay listed under Rattus norvegicus, the Selectivity ratio was determined as 7240.

With `CNc1cc(=O)oc2cc(OCc3cccc(Cl)c3)ccc12`, the IC50 in assay [1] is 4070 nM; in assay [2] (read-out: pIC50 (converted)) it was 8.71 nM.
